# Measurements as given in ChEMBL document CHEMBL3826943, “Design, synthesis and evaluation of 6-aryl-indenoisoquinolone derivatives dual targeting ERα and VEGFR-2 as anti-breast cancer agents” (Eur J Med Chem, 2016).
# Active and inactive are the calls of the source. The calls are words filed in the database; no cut-off is given here.
# Key:
# [1] = biological target: T1, Estrogen receptor (Homo sapiens, UniProt P03372); assay: Displacement of fluorescein-labeled estrogen ligand from recombinant ER-alpha (unknown origin) incubated for 2 hrs by fluorescence polarization assay
# T1 sequence (P03372 whole entry): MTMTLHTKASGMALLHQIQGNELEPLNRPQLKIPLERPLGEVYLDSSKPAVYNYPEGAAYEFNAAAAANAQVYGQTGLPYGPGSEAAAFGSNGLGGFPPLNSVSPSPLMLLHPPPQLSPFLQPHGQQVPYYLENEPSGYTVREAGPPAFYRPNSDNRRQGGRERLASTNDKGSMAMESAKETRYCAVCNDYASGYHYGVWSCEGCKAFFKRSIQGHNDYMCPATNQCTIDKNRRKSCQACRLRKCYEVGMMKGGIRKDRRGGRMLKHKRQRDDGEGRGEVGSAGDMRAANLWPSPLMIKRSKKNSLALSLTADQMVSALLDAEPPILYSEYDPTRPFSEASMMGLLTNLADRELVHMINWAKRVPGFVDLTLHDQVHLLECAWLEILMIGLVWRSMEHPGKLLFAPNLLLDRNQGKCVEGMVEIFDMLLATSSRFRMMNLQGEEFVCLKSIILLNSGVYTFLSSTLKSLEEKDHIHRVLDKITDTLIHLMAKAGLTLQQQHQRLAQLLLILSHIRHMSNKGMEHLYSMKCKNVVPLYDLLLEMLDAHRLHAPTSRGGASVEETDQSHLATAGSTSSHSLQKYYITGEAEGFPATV
# [2] = system: MCF7; assay: Antiproliferative activity against human MCF7 cells incubated for 48 hrs by MTT assay; type: functional, cell-based; conditions: MCF7, 48 h
# Summary of the method: (§1)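 Cells kept in RPMI1640 with 10% FBS, penicillin/streptomycin, 37 °C, 5% CO2. Seeded at 1×10^5/mL, allowed 24 h, then exposed to compound at 1×10^-4, 1×10^-5, 1×10^-6 and 1×10^-7 mol/L for 48 h; controls got medium with 1% DMSO. MTT added for 4 h in the dark, formazan dissolved in DMSO, absorbance at 490 nm used for IC50.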
# [3] = system: MDA-MB-231; assay: Antiproliferative activity against human MDA-MB-231 cells incubated for 48 hrs by MTT assay; type: functional, cell-based; conditions: MDA-MB-231, 48 h; summary of the method: as §1
# [4] = system: Ishikawa; assay: Antiproliferative activity against human Ishikawa cells incubated for 48 hrs by MTT assay; type: functional, cell-based; summary of the method: as §1
# [5] = biological target: T2, Vascular endothelial growth factor receptor 2 (Homo sapiens, UniProt P35968)
# T2 sequence (P35968 whole entry): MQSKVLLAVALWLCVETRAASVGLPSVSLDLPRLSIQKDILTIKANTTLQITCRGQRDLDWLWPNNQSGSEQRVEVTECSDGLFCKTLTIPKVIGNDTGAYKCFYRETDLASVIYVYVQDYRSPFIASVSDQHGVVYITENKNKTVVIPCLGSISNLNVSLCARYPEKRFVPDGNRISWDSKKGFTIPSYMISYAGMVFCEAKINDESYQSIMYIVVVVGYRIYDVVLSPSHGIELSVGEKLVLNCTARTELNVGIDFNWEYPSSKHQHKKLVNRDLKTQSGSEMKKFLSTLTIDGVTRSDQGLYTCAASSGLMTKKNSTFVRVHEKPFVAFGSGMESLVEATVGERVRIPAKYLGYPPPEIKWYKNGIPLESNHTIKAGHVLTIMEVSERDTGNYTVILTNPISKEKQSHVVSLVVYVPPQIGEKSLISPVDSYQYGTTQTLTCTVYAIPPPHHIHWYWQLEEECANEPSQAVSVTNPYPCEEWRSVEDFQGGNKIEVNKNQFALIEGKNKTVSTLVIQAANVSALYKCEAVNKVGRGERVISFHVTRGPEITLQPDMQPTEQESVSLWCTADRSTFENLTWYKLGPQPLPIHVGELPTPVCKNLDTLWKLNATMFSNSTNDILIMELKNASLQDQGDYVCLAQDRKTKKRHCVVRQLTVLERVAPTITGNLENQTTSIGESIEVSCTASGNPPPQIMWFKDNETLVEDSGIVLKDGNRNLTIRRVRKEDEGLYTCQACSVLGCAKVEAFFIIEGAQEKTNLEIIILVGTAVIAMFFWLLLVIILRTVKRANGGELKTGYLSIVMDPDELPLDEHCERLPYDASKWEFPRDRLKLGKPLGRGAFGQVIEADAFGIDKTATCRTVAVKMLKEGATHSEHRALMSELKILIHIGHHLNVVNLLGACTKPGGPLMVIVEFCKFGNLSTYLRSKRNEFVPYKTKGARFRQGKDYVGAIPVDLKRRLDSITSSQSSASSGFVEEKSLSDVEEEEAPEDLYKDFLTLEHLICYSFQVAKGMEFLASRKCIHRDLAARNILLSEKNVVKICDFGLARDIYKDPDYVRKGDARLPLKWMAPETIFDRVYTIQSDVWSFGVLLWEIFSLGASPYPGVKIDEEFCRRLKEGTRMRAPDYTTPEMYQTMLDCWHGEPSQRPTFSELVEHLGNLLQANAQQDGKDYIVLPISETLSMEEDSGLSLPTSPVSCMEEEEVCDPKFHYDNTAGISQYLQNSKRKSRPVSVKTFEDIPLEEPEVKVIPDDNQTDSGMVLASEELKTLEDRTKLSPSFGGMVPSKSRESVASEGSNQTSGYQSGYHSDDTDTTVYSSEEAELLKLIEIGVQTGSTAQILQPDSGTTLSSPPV
# [6] = system: HUVEC; assay: Antiangiogenic activity in HUVEC assessed as inhibition of cell proliferation incubated for 48 hrs by MTT assay; type: functional, cell-based; conditions: Homo sapiens; summary of the method: as §1
# [7] = biological target: T2, Vascular endothelial growth factor receptor 2; assay: Inhibition of VEGFR2 in HUVEC assessed as reduction in expression of phosphorylated VEGFR2 incubated for 24 hrs by Western blot analysis; type: cell-based
# Summary of the method: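 HUVEC treated 24 h, washed with PBS, lysed on ice in Tris/SDS/glycerol/β-mercaptoethanol buffer. Protein measured by BCA, equal amounts run on 12% SDS-PAGE, semi-dry transfer to PVDF. Primary antibodies (p-VEGFR-2, VEGFR-2) overnight at 4 °C, HRP secondary 1 h at 37 °C, ECL detection. Phosphorylation rate by densitometry, mean ± SD, n=3.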
# [8] = biological target: T2, Vascular endothelial growth factor receptor 2; assay: Inhibition of VEGFR2 in human MCF7 cells assessed as reduction in expression of phosphorylated VEGFR2 at 0.25 to 1 uM incubated for 24 hrs by Western blot analysis; type: cell-based
# Summary of the method: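 MCF-7 cells treated 24 h, lysed on ice, protein quantified by BCA, equal loads separated on 12% SDS-PAGE and blotted to PVDF. Probed for p-VEGFR-2 and total VEGFR-2 overnight at 4 °C, HRP secondary 1 h at 37 °C, chemiluminescence on film. VEGFR-2 phosphorylation rate by densitometry, mean ± SD (n=3).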
# [9] = biological target: T2, Vascular endothelial growth factor receptor 2; conditions: HUVEC, at 1 µM
# [10] = biological target: T2, Vascular endothelial growth factor receptor 2; conditions: MCF7, at 1 µM
# [11] = biological target: T2, Vascular endothelial growth factor receptor 2; conditions: MCF7, at 1 µM; remark: listed apart in the source
SMILES,IC50 [1],IC50 [2],IC50 [3],IC50 [5],IC50 ([5]; read-out: IC50),inhibition [7],inhibition [8],inhibition [9],inhibition [10],inhibition [11],IC50 [4],IC50 [6]
COc1ccc2c(c1)C(=O)c1c-2n(-c2ccc(OCCCN3CCOCC3)cc2)c(=O)c2cc(OC)ccc12,> 100 µM,> 100 µM,> 100 µM,Not Active,,,,,,,> 100 µM,> 100 µM
COc1ccc2c(c1)C(=O)c1c-2n(-c2ccc(OCCN3CCOCC3)cc2)c(=O)c2cc(OC)ccc12,> 100 µM,> 100 µM,> 100 µM,Not Active,,,,,,,> 100 µM,> 100 µM
COc1ccc2c(c1)C(=O)c1c-2n(-c2ccc(OCCCN3CCCC3)cc2)c(=O)c2cc(OC)ccc12,40.3 µM,3.2 µM,3 µM,Not Active,,,,,,,12.8 µM,5.1 µM
COc1ccc2c(c1)C(=O)c1c-2n(-c2ccc(OCCCN3CCCCC3)cc2)c(=O)c2cc(OC)ccc12,38.3 µM,7.8 µM,21.7 µM,Not Active,,,,,,,4.5 µM,> 100 µM
CCN(CC)CCNC(=O)c1c(C)[nH]c(/C=C2\C(=O)Nc3ccc(F)cc32)c1C [SUNITINIB],,,,,,,,,,,,0.8 µM
CCN(CC)CCCOc1ccc(-n2c3c(c4ccc(OC)cc4c2=O)C(=O)c2cc(OC)ccc2-3)cc1,39.8 µM,2.3 µM,1.5 µM,Not Active,,,,,,,4.1 µM,16 µM
CN(C)CCOc1ccc(-n2c3c(c4ccc(O)cc4c2=O)C(=O)c2cc(O)ccc2-3)cc1,7.6 µM,3.8 µM,3.3 µM,,0.33 µM,,,,,,5.1 µM,4.6 µM
O=C1c2cc(O)ccc2-c2c1c1ccc(O)cc1c(=O)n2-c1ccc(OCCN2CCOCC2)cc1,19.8 µM,> 100 µM,> 100 µM,Not Active,,,,,,,> 100 µM,> 100 µM
CN1CCN(CCOc2ccc(-n3c4c(c5ccc(O)cc5c3=O)C(=O)c3cc(O)ccc3-4)cc2)CC1,10.6 µM,2.5 µM,4.1 µM,Not Active,,,,,,,6.1 µM,1.1 µM
CC/C(=C(\c1ccccc1)c1ccc(OCCN(C)C)cc1)c1ccccc1 [TAMOXIFEN],,5.3 µM,13.9 µM,,,,,,,,6 µM,
COc1ccc2c(c1)C(=O)c1c-2n(-c2ccc(OCCCN(C)C)cc2)c(=O)c2cc(OC)ccc12,39.4 µM,1.4 µM,0.6 µM,Not Active,,,,,,,9.6 µM,25 µM
COc1ccc2c(c1)C(=O)c1c-2n(-c2ccc(OCCCN3CCN(C)CC3)cc2)c(=O)c2cc(OC)ccc12,35.2 µM,> 100 µM,> 100 µM,Not Active,,,,,,,> 100 µM,> 100 µM

# Further lines, with some results ahead:
IC50 [1],IC50 [2],IC50 [3],IC50 [5],IC50 ([5]; read-out: IC50),inhibition [7],inhibition [8],inhibition [9],inhibition [10],inhibition [11],SMILES,IC50 [4],IC50 [6]
6.7 µM,0.8 µM,1 µM,,0.12 µM,,,,,,CCN(CC)CCOc1ccc(-n2c3c(c4ccc(O)cc4c2=O)C(=O)c2cc(O)ccc2-3)cc1,4 µM,1.8 µM
17.7 µM,0.7 µM,0.7 µM,Not Active,,,,,,,COc1ccc2c(c1)C(=O)c1c-2n(-c2ccc(OCCN3CCCC3)cc2)c(=O)c2cc(OC)ccc12,8.7 µM,> 100 µM
24.4 µM,1.1 µM,1.1 µM,,3.9 µM,,,,,,COc1ccc2c(c1)C(=O)c1c-2n(-c2ccc(OCCN(C)C)cc2)c(=O)c2cc(OC)ccc12,10.6 µM,35.6 µM
18.7 µM,0.7 µM,1.3 µM,,1.03 µM,,,,,,CCN(CC)CCOc1ccc(-n2c3c(c4ccc(OC)cc4c2=O)C(=O)c2cc(OC)ccc2-3)cc1,6.7 µM,11.4 µM
23.3 µM,1.1 µM,> 100 µM,Not Active,,,,,,,COc1ccc2c(c1)C(=O)c1c-2n(-c2ccc(OCCN3CCN(C)CC3)cc2)c(=O)c2cc(OC)ccc12,10.9 µM,12 µM
7.2 µM,1.2 µM,0.5 µM,,0.099 µM,Dose-dependent effect,Active,Active,Active,Active,O=C1c2cc(O)ccc2-c2c1c1ccc(O)cc1c(=O)n2-c1ccc(OCCN2CCCC2)cc1,8.2 µM,0.8 µM
3.4 µM,1.1 µM,0.8 µM,,0.25 µM,,,,,,O=C1c2cc(O)ccc2-c2c1c1ccc(O)cc1c(=O)n2-c1ccc(OCCN2CCCCC2)cc1,4.3 µM,1.3 µM
24.9 µM,0.3 µM,2.8 µM,Not Active,,,,,,,COc1ccc2c(c1)C(=O)c1c-2n(-c2ccc(OCCN3CCCCC3)cc2)c(=O)c2cc(OC)ccc12,9.6 µM,> 100 µM
